# Screens: PubChem, several laboratories
# NR2E3 ag-1: activates human photoreceptor nuclear receptor NR2E3; GST-NR2E3/biotin-RetCOR TR-FRET, 1536-well; inhibition of corepressor binding, % at 4.78 µM; hit rate 0.12% among 320,000;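 active means percent inhibition above the cutoff of mean plus 3 SD of all tested compounds, set per screening campaign, cut at about 20% in these data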;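 further: 0% = DMSO wells and 100% = biotin wells as full block of FRET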
#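 Material: NR2E3–RetCOR corepressor complex / Incubation: Compound–protein incubation for 5 h at 4 °C / Dosing: compound at 4.8 µM, single dose / Detection: time-resolved FRET / Benchmarks: high control biotin, low control 0.6% DMSO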
# GASC-1 inh: blocks human GASC-1 demethylase activity; Q9H3R0; GST-JMJD2C(1-420) H3K9me3 demethylation, DELFIA europium; inhibition, % at 2.35 µM; hit rate 0.069% among 330,000;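 active means more than half of a compound's replicate wells show inhibition beyond 50%, single wells judged on their own value; inconclusive means some, but no more than half, of replicates pass 50% inhibition; inactive means no replicate passes 50% inhibition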;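 further: signal counts dimethyl H3K9 product captured on neutravidin plate; 0% = median of DMSO wells and 100% = 0.3 times that DMSO median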
# Target sequence (Q9H3R0 1-420 limits assumed): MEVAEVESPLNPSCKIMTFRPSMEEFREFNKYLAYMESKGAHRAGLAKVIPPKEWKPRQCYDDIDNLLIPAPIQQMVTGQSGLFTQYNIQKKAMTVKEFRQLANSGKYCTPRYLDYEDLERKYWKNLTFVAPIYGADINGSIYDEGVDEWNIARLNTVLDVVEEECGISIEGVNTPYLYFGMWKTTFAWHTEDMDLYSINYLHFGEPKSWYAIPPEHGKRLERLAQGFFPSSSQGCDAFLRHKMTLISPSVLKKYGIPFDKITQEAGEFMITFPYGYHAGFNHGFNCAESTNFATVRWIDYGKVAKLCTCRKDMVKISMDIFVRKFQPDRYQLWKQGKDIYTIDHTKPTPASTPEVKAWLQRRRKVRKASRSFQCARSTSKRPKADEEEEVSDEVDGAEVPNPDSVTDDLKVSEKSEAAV
# ADAM10 inh: ADAM10 inhibition, QFRET primary screen; O14672; AID 720582; hit rate 0.62% among 370,000; recombinant ADAM10, EDANS/DABCYL FRET peptide cleavage, 3 h; inhibition, % at 7 µM;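 active means inhibition above a per-campaign cutoff equal to the mean of compounds falling between control-based bounds plus 3 SD, cut at about 20% in these data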;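 further: 0% = DMSO wells while the 100% control is not disclosed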
# NR2E3 ag-2: human photoreceptor-specific nuclear receptor agonism. Q9Y5X4. AID 602229. hit rate 0.35% among 360,000. CHO-S Gal4-NCOR/VP16-NR2E3 two-hybrid, luciferase. inhibition of corepressor binding, % at 3.98 µM;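 active means inhibition above the mean of all tested compounds plus 3 SD, cut at about 70% in these data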;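 further: 0% = DMSO with NR2E3 transfected cells and 100% = cells lacking NR2E3 construct; higher means lower luciferase signal from less NR2E3 corepressor binding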
# ADAM17 inh: inhibits human ADAM17. recombinant ADAM17, EDANS/DABCYL FRET peptide cleavage. AID 720648. hit rate 0.83% among 370,000. inhibition, % at 6.95 µM. P78536;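 active means inhibition above the mean of compounds lying between control limits plus 3 SD, set per campaign, cut at about 8.5% in these data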;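 further: 0% = DMSO-only wells as the low control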
# KLK7 zymogen act: activators of human kallikrein-7 zymogen; P49862; purified proKLK7, EDANS-DABCYL substrate fluorescence; 100% is mature enzyme control, 0% vehicle; activation, % at 7 µM; hit rate 0.9% among 370,000;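 active means activation above the mean of all tested compounds plus 3 SD, computed per campaign excluding outliers beyond control limits, cut at about 13% in these data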
# Target sequence (P49862 whole entry, looked up): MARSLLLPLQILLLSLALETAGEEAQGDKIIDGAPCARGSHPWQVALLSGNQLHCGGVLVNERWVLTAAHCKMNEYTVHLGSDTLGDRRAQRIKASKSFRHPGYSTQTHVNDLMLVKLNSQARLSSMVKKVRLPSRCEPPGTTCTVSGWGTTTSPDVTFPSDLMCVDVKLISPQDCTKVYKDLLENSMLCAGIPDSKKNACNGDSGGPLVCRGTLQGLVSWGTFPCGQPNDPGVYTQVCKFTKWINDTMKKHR
# proKLK7 act conf: confirmation of human kallikrein-7 zymogen activators; shares compounds with KLK7 zymogen act; purified proKLK7, EDANS-DABCYL substrate fluorescence; scaled: vehicle 0, mature enzyme 100; activation, % at 7 µM; hit rate 68% among 3,200; AID 686949;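 active means activation, as change over the incubation, above the mean of all tested compounds plus 3 SD, cut at about 13% in these data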
# EDANS interfere: optically interferes with EDANS-DABCYL signal, flagging KLK7 hits; shares compounds with KLK7 zymogen act; EDANS-DABCYL substrate fluorescence interference, no enzyme, 4 h; solvent 0%, active enzyme control 100%; activation, % at 7 µM; hit rate 80% among 3,200;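 active means activation above the all-compound mean plus 3 SD, ignoring values outside control-based bounds, cut at about 4.8% in these data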;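 further: value is the 4 h activation minus the activation read at time zero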
# EDANS interf: counter-screen for kallikrein-7 activators: EDANS-DABCYL interference, dose response; hit rate 20% among 250; EC50, µM; shares compounds with KLK7 zymogen act; EDANS-DABCYL peptide fluorescence interference, no enzyme; AID 720493;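 active means compounds that raise the fluorescence signal in this interference counterscreen, with EC50 at or below 10 µM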;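 further: intact quenched peptide substrate alone read at 355 nm excitation and 520 nm emission; signal is fluorescence gain from T0 to T4 after four hours at room temperature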
# An asterisk follows results filed as active; i = inactive; ? = inconclusive; . = no result given. A selection: hits, their analogues and other compounds. The true share with any hit is near 2.5%.
SMILES,NR2E3 ag-1,GASC-1 inh,ADAM10 inh,NR2E3 ag-2,ADAM17 inh,KLK7 zymogen act,proKLK7 act conf,EDANS interfere,others
O=C(O)c1cc2ccc(O)cc2oc1=O,.,.,i,-17.8,i,104.4*,65.2*,73.4*,
CC(C)(C)OC(=O)CNC(=O)c1[nH]cnc1C(=O)N[C@@H](Cc1ccccc1)C(=O)OC(C)(C)C,-1.0,-1.5,8.6,11.7,8.1,0.9,.,.,
CC1=C(C(=O)Nc2cccc(C(=O)NC(C)c3ccccc3)c2)SCCO1 (stereo not drawn),4.5,-12.5,-0.5,-22.4,0.2,0.8,.,.,
Cc1oc2c(CN3CCOCC3)c(O)ccc2c(=O)c1-c1ccccc1,6.5,56.3,i,-2.7,-344.9,72.5*,22.6*,30.2*,
O=C1C(=O)N(Cc2ccc(-c3ccc(F)nc3)cc2)c2ccc(OC(F)(F)F)cc21,.,.,-3.9,.,-0.8,.,.,.,
CCN(CC(=O)NCc1cccs1)C(=O)COc1cccc(C(F)(F)F)c1,0.6,1.5,-4.7,5.1,1.7,0.2,.,.,
CCNc1cc2oc(=O)c(CN3CCOCC3)c(C)c2cc1C,-0.9,-5.8,i,-6.1,i,43.5*,69.4*,78.3*,
N#Cc1c(N)n(CCNC(=O)c2cccs2)c2nc3ccccc3nc12,-0.4,6.6,i,-2.3,i,53.2*,70.6*,82.2*,
COc1cc2c(cc1OC)/C(=C/C(=O)N1CCOCC1)NC(C)(C)C2,-0.9,-6.0,-329.9,.,-124.0,60.0*,9.7,13.1*,
CCN(CC)CCN1C(=O)c2ccccc2NC1c1ccc(Br)cc1 (stereo not drawn),3.6,-25.2,i,-13.6,-268.2,60.8*,12.3,23.2*,
CC(C)Sc1nc(N2CCOCC2)c2c(c1C#N)CC(C)(C)N(C)C2,2.7,6.0,-140.5,-1.6,-50.5,35.2*,0.4,1.5,
CCn1c(=N)c(C(=O)NC)cc2c(=O)n3cccc(C)c3nc21,.,6.8,i,-35.5,i,75.6*,67.3*,72.9*,
COc1ccc(-c2cn3cccnc3n2)cc1NC(=O)CC(C)C,4.2,3.5,-330.7,-20.7,-104.9,4.3,.,.,
Cc1cccc(N2C(=O)CC(N(O)c3ccccc3)C2=O)c1 (stereo not drawn),4.5,-3.1,-1.9,-53.4,-6.7,273.7*,348.8*,365.8*,
Nc1c(C(=O)N2CCOCC2)cnn1Cc1ccccc1,.,.,0.4,.,-2.7,-0.6,.,.,
CCCOC(=O)Oc1ccc2c(=O)c(Oc3cc(C)cc(C)c3)coc2c1,-2.4,-0.7,i,-39.7,-188.3,42.9*,76.7*,65.3*,EDANS interf=5.04*
CCOc1ccc(N(CC(=O)Nc2c(C)n(C)n(-c3ccccc3)c2=O)S(=O)(=O)c2ccc(C(C)(C)C)cc2)cc1,.,.,2.1,.,-0.1,0.5,.,.,
O=C(COc1ccc2c(c1)C(=O)CC1(CCCCC1)O2)NCc1ccccc1,4.1,7.4,-337.4,-3.4,-79.1,-9.6,.,.,
COc1ccc(CNC(=O)c2ccc3c(c2)N(C)CCS3)cc1,2.2,8.0,i,-25.6,i,34.7*,7.8,33.3*,
CCN(CC)CCN1C(=O)c2ccccc2NC1c1ccc(F)cc1 (stereo not drawn),0.4,3.3,i,-16.3,-402.9,91.5*,37.0*,34.5*,
COc1ccc(CNC(=O)Nc2ccc3c(c2)c(=O)n(C)n3Cc2cc(C)cc(C)c2)cc1,.,.,i,4.9,i,-10.0,.,.,
CC(C)(C)CC(=O)Nc1ccc(-c2cn3cccnc3n2)cc1,1.4,2.8,i,-38.2,i,74.0*,66.1*,64.6*,
O=C(Cc1cccc2ccccc12)NCCOc1ccccc1F,1.8,-0.8,9.1,-7.4,-2.1,0.1,.,.,
COc1nc(N=C(N)N)nc2ccc(C)cc12,-3.6,-12.9,-323.0,.,-89.0,17.3*,5.6,9.5*,
C=CCNC(=S)Nc1nc2c(cc1C(=O)OCC)CCCC2,1.1,-0.4,-12.9,-11.3,-2.1,0.3,.,.,
SMILES,NR2E3 ag-1,GASC-1 inh,ADAM10 inh,NR2E3 ag-2,ADAM17 inh,KLK7 zymogen act,proKLK7 act conf,EDANS interfere,others
N=c1c(C(=O)NC2CCCC2)cc2c(=O)n3ccccc3nc2n1CC1CCCO1 (stereo not drawn),1.6,17.8,i,-12.4,i,105.4*,33.3*,24.9*,EDANS interf=>69.5
COc1ccc(/C=C/C(=O)Nc2ccncc2)cc1OC,0.2,0.6,-497.1,-2.3,-169.7,17.4*,12.8*,13.1*,
CSCCC(NS(=O)(=O)c1ccc(C)cc1)C(=O)N1CC=C(c2ccccc2)CC1 (stereo not drawn),-3.7,-4.9,-12.9,-42.6,-1.2,0.6,.,.,
CCN(CC)CCCNC(=O)C1(N[C@@H](Cc2c[nH]c3ccccc23)C(=O)NCC(OC)OC)CCCCC1,.,.,-3.4,.,-4.8,.,.,.,
CC(=O)Nc1ccc2nc(-c3ccc(Br)o3)[nH]c2c1,-0.9,-100.2,-37.4,-17.9,-9.2,1.3,.,.,
CCCCCCCCN1C(=O)[C@@H](CC(=O)N2CCOCC2)C[C@@]2(C(=O)OC)C1=C[C@H](COCc1ccccc1)O[C@@H]2C,.,.,3.5,.,0.8,0.1,.,.,
COc1ccc2ccccc2c1/C=N/NC(=O)c1nnn(-c2nonc2N)c1C(C)C,8.2,9.9,10.5,-7.6,0.4,40.1*,-4.3,-2.6,
Cc1ccc(-c2c(C#N)c(N)n(-c3ccc(C)cc3)c(=O)c2C#N)cc1,1.7,6.0,-4.0,-10.6,1.3,20.7*,186.7*,270.4*,
CCOCCC(=O)Nc1ccc2c(c1)c(=O)n(C)n2Cc1cccc(C(F)(F)F)c1,.,.,i,17.6,-418.6,15.7*,6.0,9.7*,
Cc1ccc(OCC(=O)N2CCOCC2)cc1C,-1.8,-1.5,-3.1,-1.9,-4.8,0.0,.,.,
O=C(OCc1cn([C@@H]2C[C@H](c3ccccc3)N(Cc3cccs3)C[C@H]2O)nn1)c1ccccc1,.,.,3.6,-37.5,-0.6,0.5,.,.,
COC(=O)[C@]12C[C@H](CC(=O)NCc3ccccc3)C(=O)N(CCc3ccc(OC)c(OC)c3)C1=C[C@H](COCc1ccccc1)O[C@@H]2C,.,.,-1.2,.,-1.5,1.2,.,.,
Cn1c(-c2ccccc2)cc(=O)c2ccccc21,2.3,-2.6,-0.5,-7.3,-2.2,0.3,.,.,
CNc1nc(N)nc(OC(C(F)(F)F)C(F)(F)F)n1,0.4,-12.4,-5.1,-19.3,-5.8,-0.2,.,.,
COc1cccc2c1cc1c(=O)n(CC(=O)NCCCN3CCN(C)CC3)nc(C)n12,-1.1,-4.3,i,0.1,i,60.0*,82.8*,76.4*,
CCCCn1c(SCC(=O)c2ccc(OC)cc2OC)nc2cc(S(N)(=O)=O)ccc21,0.0,-1.3,15.0,-56.3,-0.1,-0.1,.,.,
